Test results taken from ChEMBL document CHEMBL3244412, “Benzopyrones. 14. Synthesis and antiallergic properties of some N-tetrazolylcarboxamides and related compounds” (1978).
≈ marks a conversion by molar mass, not a printed value.

Key:
[1] = Antianaphylactic activity in rat mast cells assessed as inhibition of DNP-ovalbumin-induced histamine release after 15 mins by superfusion assay; assay type: functional; details: Mast cell, 0.25 h, read-out: ED50 (the source's name)
Method in brief: (§1)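 Peritoneal and pleural cells from male albino rats were washed, sensitized with 1:10 rat reaginic anti-DNP-ovalbumin serum for 2 h at 37 °C, and resuspended at 1.2-1.7 × 10⁵ mast cells/mL. Compound and DNP-ovalbumin were added together and incubated for 15 min at 37 °C. Supernatant (free) and lysed-cell (residual) histamine were assayed by guinea pig ileum superfusion bioassay. Inhibition of net histamine release was used to derive EC50 from dose ranging against the reference compound.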

[2] = Antianaphylactic activity in rat mast cells assessed as inhibition of DNP-ovalbumin-induced histamine release after 15 mins by superfusion assay relative to 4-oxo-N-(5-tetrazolyl)-4H-l-benzopyran-2-carboxamide; assay type: functional, Mast cell; method in brief: as §1
Rattus norvegicus [3] = assay: Antiallergic activity in rat assessed as inhibition of DNP-ovalbumin-induced passive cutaneous anaphylaxis at 1 mg/kg, iv after 30 mins relative to control; assay type: functional; details: for inhibition in vivo at 1 mg/kg: Rattus norvegicus, iv, 0.5 h
Method in brief: (§2)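 Female albino rats (groups of four) were shaved and sensitized by dorsal intradermal injection of 0.1 mL diluted rat reaginic anti-DNP-ovalbumin serum, raised with Bordetella pertussis adjuvant. After 48 h they were challenged iv with 2 mg DNP-ovalbumin in 0.5 mL 1% Evans blue/saline, with the compound given iv in aqueous solution at the same time. After 30 min, skin weals were scored visually on a 5-point scale; % inhibition was taken versus vehicle controls.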

Rattus norvegicus [4] = assay: Antiallergic activity in rat assessed as inhibition of DNP-ovalbumin-induced passive cutaneous anaphylaxis at 5 mg/kg, iv after 30 mins relative to control; assay type: functional; details: 0.5 h; method in brief: as §2

Row | Compound | EC50 [1] | fold change (potency relative to reference compound) [2] | inhibition in vivo at 1 mg/kg (Rattus norvegicus [3]) | inhibition in vivo at 5 mg/kg (Rattus norvegicus [4]) | inhibition (INH) (Rattus norvegicus [3])
1 | O=C(NCCO)c1ccc2oc(C(=O)NCCO)cc(=O)c2c1 | > 18 µg/mL | <0.005 | 15% |  | 
2 | CN1CCN(C(=O)c2cc(=O)c3ccccc3o2)CC1.Cl | > 18 µg/mL | <0.005 | 0% |  | 
3 | Cc1oc2ccc(S(=O)(=O)Nc3nnn[nH]3)cc2c(=O)c1C | > 18 µg/mL | <0.005 | 20% |  | 
4 | O=C([O-])c1cc(=O)c2c(OCC(O)COc3cccc4oc(C(=O)[O-])cc(=O)c34)cccc2o1.[Na+].[Na+] [CROMOLYN SODIUM] | 2.55 µg/mL | 0.02 | 40% |  | 
5 | CCOC(=O)C(=O)Nc1ccc2oc(C(=O)OCC)cc(=O)c2c1 | 12 µg/mL (≈ 36 µM) | 0.005 | 65% |  | 
6 | CCOC(=O)c1cc(=O)c2cc(NC(=O)Cc3nnn[nH]3)ccc2o1 | 11 µg/mL (≈ 32 µM) | 0.005 | 65% |  | 
7 | O=C(O)CCCNC(=O)c1cc(=O)c2ccccc2o1 | > 18 µg/mL | <0.005 | 0% |  | 
8 | O=C(Nc1nnn[nH]1)c1cc(=O)c2cc(-c3nnn[nH]3)ccc2o1 | 0.1 µg/mL (≈ 0.307 µM) | 0.85 | 70% |  | 
9 | Cn1nnc(NC(=O)c2cc(=O)c3ccccc3o2)n1 |  |  | 25% |  | 
10 | O=C(O)CNC(=O)c1ccc2oc(C(=O)NCC(=O)O)cc(=O)c2c1 | > 18 µg/mL | <0.005 | 10% |  | 
11 | O=C(O)CCCCCNC(=O)c1cc(=O)c2ccccc2o1 | > 18 µg/mL | <0.005 | 0% |  | 
12 | O=C(Nc1nnn[nH]1)c1ccc2oc(C(=O)Nc3nnn[nH]3)cc(=O)c2c1 | 0.55 µg/mL (≈ 1.49 µM) | 0.1 | 100% |  | 
13 | O=C(O)c1ccc2occc(=O)c2c1 | > 18 µg/mL | <0.005 | 0% |  | 
14 | Cc1ccc2oc(C(=O)O)c(-c3ccccc3)c(=O)c2c1 | > 18 µg/mL | <0.005 | 0% |  | 
15 | O=C(Nc1nccs1)c1cc(=O)c2ccccc2o1 | > 18 µg/mL | <0.005 | 15% |  | 
16 | NC(=O)c1cc(=O)c2ccc(O)c(N)c2o1 | > 18 µg/mL | <0.005 | 15% |  | 
17 | O=C(O)CCNC(=O)c1cc(=O)c2ccccc2o1 | > 18 µg/mL | <0.005 | 0% |  | 
18 | CN1CCN(C(=O)/C=C/c2coc3ccccc3c2=O)CC1 | > 18 µg/mL | <0.005 | 0% |  | 
19 | O=C(Nc1nc[nH]n1)c1cc(=O)c2ccccc2o1 | 5 µg/mL (≈ 19.5 µM) | 0.002 | 0% |  | 
20 | NC(=O)c1cc(=O)c2cc(N)ccc2o1 | > 18 µg/mL | <0.005 | 10% |  | 
21 | O=C(Nc1nnn[nH]1)c1ccc2oc(-c3nnn[nH]3)cc(=O)c2c1 | 0.055 µg/mL (≈ 0.169 µM) | 1 | 70% |  | 

Now from value to molecule, other results behind:

Row | EC50 [1] | Compound | fold change (potency relative to reference compound) [2] | inhibition in vivo at 1 mg/kg (Rattus norvegicus [3]) | inhibition in vivo at 5 mg/kg (Rattus norvegicus [4]) | inhibition (INH) (Rattus norvegicus [3])
22 | 2.3 µg/mL (≈ 8.15 µM) | N#Cc1ccc2oc(C(=O)Nc3nnn[nH]3)cc(=O)c2c1 | 0.03 | 100% |  | 
23 | 0.7 µg/mL (≈ 2.72 µM) | O=C(Nc1nnn[nH]1)c1ccc2occc(=O)c2c1 | 0.08 | 35% |  | 
24 | 0.11 µg/mL (≈ 0.403 µM) | O=C(Nc1nnn[nH]1)c1cc(=O)c2ccc(O)cc2o1 | 0.77 | 65% |  | 
25 | > 18 µg/mL | O=C(O)c1coc2ccccc2c1=O | <0.005 | 20% |  | 
26 | 6 µg/mL (≈ 21.2 µM) | O=C(/C=C/c1coc2ccccc2c1=O)Nc1nnn[nH]1 | <0.005 | 65% |  | 
27 | 0.075 µg/mL (≈ 0.277 µM) | Cc1ccc2oc(C(=O)Nc3nnn[nH]3)cc(=O)c2c1 | 1.2 | 75% |  | 
28 | > 18 µg/mL | COc1ccc2c(=O)c(-c3ccccc3)c(C(=O)Nc3nnn[nH]3)oc2c1 | <0.005 | 25% |  | 
29 | > 18 µg/mL | O=C(Cc1nnn[nH]1)Nc1coc2ccccc2c1=O | <0.005 |  | 0% | 
30 | 0.033 µg/mL (≈ 0.128 µM) | O=C(Nc1nnn[nH]1)c1coc2ccccc2c1=O | 0.48 | 65% |  | 
31 | > 18 µg/mL | O=c1c(/C=N/O)coc2ccccc12 | 0.0006 | 25% |  | 
32 | > 18 µg/mL | O=C(Nc1nnn[nH]1)c1coc(=O)c2ccccc12 | <0.005 | 0% |  | 
33 | 0.4 µg/mL (≈ 1.4 µM) | CNc1c(C(=O)Nc2nnn[nH]2)oc2ccccc2c1=O | 0.04 | 100% |  | 
34 | 0.58 µg/mL (≈ 2.14 µM) | Cc1ccc2c(=O)cc(C(=O)Nc3nnn[nH]3)oc2c1 | 0.19 | 75% |  | 
35 | 0.8 µg/mL (≈ 2.74 µM) | O=C(Nc1nnn[nH]1)c1oc2ccccc2c(=O)c1Cl | 0.11 | 75% |  | 
36 | 0.085 µg/mL (≈ 0.269 µM) | O=C(Nc1nnn[nH]1)c1oc2ccccc2c(=O)c1NCCO | 0.18 | 100% |  | 
37 | 0.65 µg/mL (≈ 2.12 µM) | O=C(Nc1nnn[nH]1)c1cccc2c(=O)c3ccccc3[nH]c12 | 0.14 | 90% |  | 
38 | 0.024 µg/mL | NCCCO.O=C(Nc1nnn[nH]1)c1oc2ccccc2c(=O)c1NCCCO | 0.67 | 100% |  | 
39 | 0.4 µg/mL (≈ 1.47 µM) | Cc1c(C(=O)Nc2nnn[nH]2)oc2ccccc2c1=O | 1 | 70% |  | 
40 | 0.75 µg/mL (≈ 2.57 µM) | O=C(Nc1nnn[nH]1)c1cc(=O)c2cc(Cl)ccc2o1 | 0.12 | 65% |  | 
41 | 0.16 µg/mL | Cc1ccc2c(=O)cc(C(=O)Nc3nnn[nH]3)oc2c1.NCCO | 0.75 |  |  | 80%
42 | 5 µg/mL (≈ 21.7 µM) | O=c1c(-n2nn[nH]c2=O)coc2ccccc12 | 0.01 |  | 75% | 
43 | > 18 µg/mL | O=C(Nc1nnn[nH]1)c1cc2ccccc2c(=O)o1 | <0.005 | 0% |  | 
44 | 0.048 µg/mL (≈ 0.167 µM) | COc1ccc2c(=O)cc(C(=O)Nc3nnn[nH]3)oc2c1 | 1.8 | 75% |  | 
45 | > 18 µg/mL | O=C(Nc1nnn[nH]1)c1oc2ccccc2c(=O)c1N1CCOCC1 | <0.005 | 10% |  | 
46 | 14 µg/mL | CN1CCN(C(=O)c2coc3ccccc3c2=O)CC1.Cl | 0.007 | 20% |  | 
47 | 8 µg/mL (≈ 23 µM) | Cc1ccc2oc(C(=O)Nc3nnn[nH]3)c(-c3ccccc3)c(=O)c2c1 | 0.005 | 50% |  | 
48 | > 18 µg/mL | Cn1nnnc1NC(=O)c1cc(=O)c2ccccc2o1 | <0.005 | 0% |  | 
49 | > 18 µg/mL | CN(C(=O)c1cc(=O)c2ccccc2o1)c1nnn[nH]1 | <0.005 | 0% |  | 
50 | 5.5 µg/mL (≈ 18.2 µM) | O=C(Nc1nnn[nH]1)c1cc(=O)c2cc([N+](=O)[O-])ccc2o1 | 0.01 | 15% |  | 
